Test results taken from ChEMBL document CHEMBL4414562, “Discovery of the First in Vivo Active Inhibitors of the Soluble Epoxide Hydrolase Phosphatase Domain” (J Med Chem, 2019).
Calls of active or inactive are those of the source. The calls are words filed in the database; no cut-off is given here.

Tests used:
[1] = Inhibition of hexa-His-tagged human soluble epoxide hydrolase N-terminal phosphatase domain expressed in Escherichia coli BL21(DE3) pre-incubated for 30 mins before FDP substrate addition by fluorescence based assay
Homo sapiens [2] = species on record: Homo sapiens; test: Induction of stabilization of hexa-His-tagged human soluble epoxide hydrolase N-terminal phosphatase domain expressed in Escherichia coli BL21(DE3) at 50 uM by differential scanning fluorimetry
[3] = target: T1, Bifunctional epoxide hydrolase 2 (Homo sapiens) (UniProt P34913); test: Induction of stabilization of hexa-His-tagged human soluble epoxide hydrolase C-terminal hydrolase domain expressed in Escherichia coli BL21(DE3) at 50 uM by differential scanning fluorimetry
T1 sequence (whole entry): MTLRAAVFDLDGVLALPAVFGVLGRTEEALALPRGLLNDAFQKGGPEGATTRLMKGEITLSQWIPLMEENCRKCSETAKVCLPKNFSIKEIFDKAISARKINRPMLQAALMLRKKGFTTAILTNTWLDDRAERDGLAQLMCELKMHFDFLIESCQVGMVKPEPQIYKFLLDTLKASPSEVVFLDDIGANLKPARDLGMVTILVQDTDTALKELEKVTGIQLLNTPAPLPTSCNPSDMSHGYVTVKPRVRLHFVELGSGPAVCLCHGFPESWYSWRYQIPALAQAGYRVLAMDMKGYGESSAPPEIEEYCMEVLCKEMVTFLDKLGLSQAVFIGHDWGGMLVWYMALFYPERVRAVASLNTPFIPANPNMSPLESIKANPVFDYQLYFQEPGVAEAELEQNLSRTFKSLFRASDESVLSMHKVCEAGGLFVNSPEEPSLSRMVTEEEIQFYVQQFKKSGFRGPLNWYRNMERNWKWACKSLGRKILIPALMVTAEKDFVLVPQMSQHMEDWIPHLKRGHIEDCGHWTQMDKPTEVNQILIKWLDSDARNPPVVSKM

[4] = target: T2, Bifunctional epoxide hydrolase 2 (Homo sapiens, UniProt P34913); test: Inhibition of hydrolase activity of full length human soluble epoxide hydrolase pre-incubated for 30 mins before PHOME substrate addition by fluorescence based assay
T2 sequence (P34913 whole entry): T1 sequence (whole entry)
In short: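 Hydrolase assay with 0.1 μM full-length enzyme in Bis-Tris pH 7 containing 0.1 mg/mL BSA and 0.01% Triton X-100. Reaction started with PHOME (50 μM final). Triplicates.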

[5] = target: T2, Bifunctional epoxide hydrolase 2; test: Inhibition of phosphatase activity of full length human soluble epoxide hydrolase pre-incubated for 30 mins before FDP substrate addition by fluorescence based assay
Homo sapiens [6] = species on record: Homo sapiens
[7] = target: T2, Bifunctional epoxide hydrolase 2; test: Inhibition of hexa-His-tagged human soluble epoxide hydrolase C-terminal hydrolase domain expressed in Escherichia coli BL21(DE3) pre-incubated for 30 mins before PHOME substrate addition by fluorescence based assay

IC50 [1] [nM] | SMILES | further results
120 | O=C(O)CCCc1nc(-c2ccc(Cl)c(Cl)c2)c(-c2cccc(F)c2)o1 | –
> 50000 | O=C(O)CCCc1nc(-c2ccc(Cl)c(Cl)c2)co1 | –
18000 | COc1ccc(-c2nc(CCC(=O)O)oc2-c2ccccc2)cc1 | –
120 | O=C(O)CCc1nc(-c2ccc(Cl)c(Cl)c2)c(-c2ccccc2)o1 | –
3000 | O=C(O)CCc1nc(-c2ccc(Cl)cc2)c(-c2ccccc2)o1 | –
7000 | O=C(O)CCc1nc(-c2cccc(F)c2)c(-c2ccccc2)o1 | –
280 | O=C(O)CCCc1nc(-c2ccc(Cl)c(Cl)c2)c(-c2cc(F)ccc2F)o1 | –
12000 | O=C(O)c1ccc(-c2nc(-c3ccc(Cl)c(Cl)c3)c(-c3ccccc3)o2)cc1 | –
33000 | O=C(O)CCc1nc(-c2ccc(C(F)(F)F)cc2)c(-c2ccccc2)o1 | –
33000 | O=C(O)CCc1nc(-c2ccccc2Cl)c(-c2ccccc2)o1 | –
15000 | O=C(O)c1ccccc1-c1nc(-c2ccc(Cl)c(Cl)c2)c(-c2ccccc2)o1 | –
4000 | O=C(O)CCCc1nc(-c2ccc(Cl)c(Cl)c2)c(-c2cccnc2)o1 | –
– | O=C(Nc1ccc(I)cc1)NC1CCCCC1 | Activity (Homo sapiens [2]): inactive; Activity [3]: Active
9000 | O=C(O)CCc1nc(-c2cc(Cl)cc(Cl)c2)c(-c2ccccc2)o1 | –
230 | O=C(O)CCCc1nc(-c2ccc(Cl)c(Cl)c2)c(-c2cccc(Cl)c2)o1 | –
40000 | O=C(O)CCc1nc(-c2ccccc2F)c(-c2ccccc2)o1 | –

IC50 [1] [nM] | SMILES | further results
17000 | O=C(O)CCc1nc(-c2ccc(Cl)cc2Cl)c(-c2ccccc2)o1 | –
120 | N#Cc1cccc(-c2oc(CCCC(=O)O)nc2-c2ccc(Cl)c(Cl)c2)c1 | –
410 | O=C(O)CCCc1nc(-c2ccc(Cl)c(Cl)c2)c(-c2cccc(C(F)(F)F)c2)o1 | –
310 | COc1cccc(-c2oc(CCCC(=O)O)nc2-c2ccc(Cl)c(Cl)c2)c1 | –
9000 | O=C(O)CCc1nc(-c2ccc(F)cc2)c(-c2ccccc2)o1 | –
510 | O=C(O)/C=C/c1nc(-c2ccc(Cl)c(Cl)c2)c(-c2ccccc2)o1 | –
20000 | O=C(O)CCCc1nc(-c2ccc(Cl)c(Cl)c2)c(-c2ccncc2)o1 | –
140 | C#Cc1cccc(-c2oc(CCCC(=O)O)nc2-c2ccc(Cl)c(Cl)c2)c1 | –
310 | O=C(O)CCCc1nc(-c2ccc(Cl)c(Cl)c2)c(-c2ccccc2F)o1 | –
310 | Cc1cccc(-c2oc(CCCC(=O)O)nc2-c2ccc(Cl)c(Cl)c2)c1 | –
44000 | N#Cc1ccc(-c2nc(CCC(=O)O)oc2-c2ccccc2)cc1 | –
150 | O=C(O)c1cccc(-c2nc(-c3ccc(Cl)c(Cl)c3)c(-c3ccccc3)o2)c1 | –
550 | CC(=O)N[C@@H](CSC/C=C(\C)CC/C=C(\C)CCC=C(C)C)C(=O)O | IC50 [4]: > 300000 nM; IC50 [5]: 2040 nM; ΔTm (Homo sapiens [6]): 3.4 °C; IC50 [7]: > 300000 nM
2000 | O=C(O)CCc1nc(-c2ccc(Cl)c(C(F)(F)F)c2)c(-c2ccccc2)o1 | –
10000 | N#Cc1cccc(-c2nc(CCC(=O)O)oc2-c2ccccc2)c1 | –
3000 | O=C(O)CCCc1nc(-c2ccc(Cl)c(Cl)c2)c(Br)o1 | –

SMILES | IC50 [1] [nM] | further results
O=c1c2ccccc2[se]n1-c1ccccc1 [EBSELEN] | 290 | IC50 [4]: 300 nM; IC50 [5]: 420 nM; IC50 [7]: 110 nM
